Results: publication PMC5684856 (Pharmacology Research & Perspectives, 2017)
“Also recorded” adds a separate entry of the source. Each block holds one compound with its values, some of them ahead of it.

Key:
[1] = ref Tsujihata et al. 2011; Ito et al. 2013; cited from earlier work
[2] = tested on: healthy volunteers and T2DM patients; details: cited from earlier work
Sprague-Dawley rats [3] = test: Effects on fasting glucose levels in Sprague-Dawley rats; assay type: in vivo, rat; details: fasted Sprague-Dawley rats
GPR40/FFAR1 = GPR40/FFAR1 (Mus musculus, UniProt Q76JU9); assay type: cell-based
Outline: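 CHO-DXB11 cells stably expressing mouse GPR40/FFAR1 were assayed for intracellular Ca2+ increases (FLIPR calcium dye, fluorescence imaging plate reader) in the presence of 10% FBS and 0.5% BSA. Triplicate determinations; means + SD.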

[4] = tested on: mouse insulinoma MIN6 cells; test: Caspase 3/7 activity in MIN6 cells; assay type: cell-based; details: 72-h exposure
Outline: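 MIN6 mouse insulinoma cells were grown in DMEM with 10% heat-inactivated FBS, penicillin/streptomycin and 0.0005% 2-mercaptoethanol. Cells were exposed to test compound or palmitic acid for 72 h in 10% FBS plus 0.5% BSA. Caspase-3/7 activity was read with a homogeneous fluorogenic caspase-3/7 kit. Triplicate determinations; means + SD.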

human GPR120/FFAR4 = molecular target: T1, human GPR120/FFAR4 (Homo sapiens, UniProt Q5NUL3); test: Intracellular calcium assay; assay type: cell-based
T1 sequence (Q5NUL3 1-361): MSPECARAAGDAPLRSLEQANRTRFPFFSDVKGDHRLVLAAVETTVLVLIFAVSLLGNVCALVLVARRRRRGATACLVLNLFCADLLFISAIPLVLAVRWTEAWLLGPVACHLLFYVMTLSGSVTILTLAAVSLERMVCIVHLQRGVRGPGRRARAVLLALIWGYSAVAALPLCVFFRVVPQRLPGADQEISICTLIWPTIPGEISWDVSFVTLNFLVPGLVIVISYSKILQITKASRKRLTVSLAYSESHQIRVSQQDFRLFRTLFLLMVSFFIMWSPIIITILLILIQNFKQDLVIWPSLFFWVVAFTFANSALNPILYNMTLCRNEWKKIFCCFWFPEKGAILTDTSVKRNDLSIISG
Outline: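 CHO-DXB11 cells were stably transfected with human GPR120/FFAR4 and grown in Ham's F-12 with 10% heat-inactivated FBS. Intracellular Ca2+ changes were measured in duplicate with a FLIPR calcium kit on a fluorescence imaging plate reader. Alpha-linolenic acid served as the control agonist.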

PPAR gamma = molecular target: T2, PPAR gamma (Homo sapiens, UniProt P37231); test: Nuclear receptor reporter activation assay; assay type: cell-based
T2 sequence (P37231 1-505): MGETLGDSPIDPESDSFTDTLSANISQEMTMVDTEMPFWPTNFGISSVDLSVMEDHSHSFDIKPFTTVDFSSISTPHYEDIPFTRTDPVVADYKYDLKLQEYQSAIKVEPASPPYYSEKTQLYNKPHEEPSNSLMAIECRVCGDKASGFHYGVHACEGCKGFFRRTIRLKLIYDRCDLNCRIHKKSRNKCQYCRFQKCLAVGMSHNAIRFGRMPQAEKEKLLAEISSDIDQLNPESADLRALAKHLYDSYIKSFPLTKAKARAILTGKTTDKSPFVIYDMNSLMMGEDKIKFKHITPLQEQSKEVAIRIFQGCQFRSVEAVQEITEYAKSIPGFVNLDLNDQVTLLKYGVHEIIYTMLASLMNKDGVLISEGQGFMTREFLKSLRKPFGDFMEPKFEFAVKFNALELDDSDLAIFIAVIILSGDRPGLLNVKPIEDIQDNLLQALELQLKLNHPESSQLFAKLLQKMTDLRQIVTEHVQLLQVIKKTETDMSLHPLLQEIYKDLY

rat primary islets = test: Glucose-dependent insulin secretion in rat islets; assay type: cell-based, Sprague-Dawley rats; details: 1 h
Sprague-Dawley rats [5] = test: Oral glucose tolerance test in Sprague-Dawley rats; assay type: in vivo, rat
Outline: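 Male Sprague-Dawley rats, 7–8 weeks old, were fasted overnight and grouped by body weight (n = 10). Vehicle or test compound was given orally 60 min before oral glucose 1 g kg−1. Blood was sampled pre-dose, at −5 min, and at 5, 15, 30, 60 and 120 min. Plasma glucose was measured enzymatically and insulin by ultrasensitive rat insulin ELISA. AUCs covered −5 to 120 min (glucose) and −5 to 60 min (insulin). Dunnett's test; means + SEM.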

mouse GPR40/FFAR1 = mouse GPR40/FFAR1 (Mus musculus, UniProt Q76JU9); test: Intracellular calcium assay; assay type: cell-based
Outline: (§1)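 CHO-DXB11 cells stably expressing human, mouse or rat GPR40/FFAR1 were grown in Ham's F-12 with 10% heat-inactivated FBS and penicillin/streptomycin in 96-well plates. Test compounds were dissolved in DMSO. Ca2+ increases were measured in duplicate (FLIPR kit, fluorescence imaging reader) and expressed as % of fasiglifam Emax. EC50 was obtained by sigmoidal curve fit; means ± SD of 6 assays.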

rat GPR40/FFAR1 = rat GPR40/FFAR1 (Rattus norvegicus, UniProt Q8K3T4); test: Intracellular calcium assay; assay type: cell-based
Outline: as §1

[6] = Pharmacokinetic study in rats; assay type: in vivo, male Sprague-Dawley rats; details: rat
Outline: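 Male Sprague-Dawley rats, 7 weeks old, received 3 mg kg−1 intravenously in N,N-dimethylacetamide/PEG400/water (4/4/2). After overnight fasting, others received 0.3, 1, 3 or 10 mg kg−1 orally as a suspension in 1% Tween 80 with 0.5% carboxymethyl cellulose. Plasma levels were analysed by noncompartmental analysis, with bioavailability from AUC. n = 3 per group; mean (SD).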

human GPR40/FFAR1 = human GPR40/FFAR1 (Homo sapiens, UniProt O14842); test: Intracellular calcium assay; assay type: cell-based
Outline: as §1

human GPR119 = molecular target: T3, human GPR119 (Homo sapiens, UniProt Q8TDV5); test: cAMP reporter assay in CHO-K1 cells expressing human GPR119; assay type: cell-based
T3 sequence (Q8TDV5 1-335): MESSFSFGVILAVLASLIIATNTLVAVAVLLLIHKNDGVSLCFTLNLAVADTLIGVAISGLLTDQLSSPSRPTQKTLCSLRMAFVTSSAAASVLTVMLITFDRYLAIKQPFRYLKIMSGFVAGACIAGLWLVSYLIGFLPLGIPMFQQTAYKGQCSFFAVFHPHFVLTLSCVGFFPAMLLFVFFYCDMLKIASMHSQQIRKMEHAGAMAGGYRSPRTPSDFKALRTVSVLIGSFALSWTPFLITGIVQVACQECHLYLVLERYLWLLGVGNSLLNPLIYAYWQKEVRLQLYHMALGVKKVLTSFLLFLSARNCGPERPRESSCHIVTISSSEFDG
Outline: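 CHO-K1 cells stably expressing human GPR119 were co-transfected with a Cre-luciferase reporter and a renilla luciferase control. Cells were incubated with test compound for 4 h, then lysed. Firefly and renilla luciferase activities were measured in duplicate by dual-luciferase chemiluminescence. AR231453 served as the control agonist.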

Goto-Kakizaki (GK) rats [7] = test: Oral glucose tolerance test in Goto-Kakizaki rats; assay type: in vivo, rat
Outline: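 Male GK rats, 9–10 weeks old, were fasted overnight and grouped (n = 9–10) by fasting glucose and body weight. Vehicle or test compound was given orally, followed by oral glucose 1 g kg−1 60 min later. Blood was taken pre-dose, at −5 min, and at 5–180 min after glucose. Plasma glucose AUC covered −5 to 180 min and insulin AUC −5 to 60 min. Dunnett's test; means + SEM.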

Goto-Kakizaki (GK) rats [8] = test: Chronic 5-week treatment in Goto-Kakizaki rats; assay type: in vivo, rat
[9] = 1 mg·kg^−1 p.o., 15 min after glucose challenge
[10] = p.o. 60 min before glucose 1 g kg^−1, vs vehicle
[11] = male, Sprague-Dawley, plasma, iv, 3 mg/kg
[12] = male, Sprague-Dawley, plasma, po, 0.3 mg/kg
[13] = male, Sprague-Dawley, plasma, po, 1 mg/kg
[14] = male, Sprague-Dawley, plasma, po, 3 mg/kg
[15] = male, Sprague-Dawley, plasma, po, 10 mg/kg

Chain of GPR40/FFAR1 (Q76JU9 whole entry): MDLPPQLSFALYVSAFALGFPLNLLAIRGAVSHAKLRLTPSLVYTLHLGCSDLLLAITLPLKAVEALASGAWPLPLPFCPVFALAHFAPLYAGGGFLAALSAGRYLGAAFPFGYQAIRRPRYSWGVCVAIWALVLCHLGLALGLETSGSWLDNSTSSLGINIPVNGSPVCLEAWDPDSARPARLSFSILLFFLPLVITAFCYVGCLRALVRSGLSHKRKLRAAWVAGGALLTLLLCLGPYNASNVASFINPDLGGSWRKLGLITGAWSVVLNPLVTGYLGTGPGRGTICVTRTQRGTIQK
Chain of mouse GPR40/FFAR1 (Q76JU9 whole entry): as above
Chain of rat GPR40/FFAR1 (Q8K3T4 whole entry): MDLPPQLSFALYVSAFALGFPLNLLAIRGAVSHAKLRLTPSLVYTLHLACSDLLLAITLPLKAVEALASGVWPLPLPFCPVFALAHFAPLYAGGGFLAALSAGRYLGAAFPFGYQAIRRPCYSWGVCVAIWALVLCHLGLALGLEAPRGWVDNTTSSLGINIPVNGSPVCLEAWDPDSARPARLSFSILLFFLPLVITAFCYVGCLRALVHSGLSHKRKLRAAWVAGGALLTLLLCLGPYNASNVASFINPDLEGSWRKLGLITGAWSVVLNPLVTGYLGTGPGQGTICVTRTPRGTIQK
Chain of human GPR40/FFAR1 (O14842 whole entry): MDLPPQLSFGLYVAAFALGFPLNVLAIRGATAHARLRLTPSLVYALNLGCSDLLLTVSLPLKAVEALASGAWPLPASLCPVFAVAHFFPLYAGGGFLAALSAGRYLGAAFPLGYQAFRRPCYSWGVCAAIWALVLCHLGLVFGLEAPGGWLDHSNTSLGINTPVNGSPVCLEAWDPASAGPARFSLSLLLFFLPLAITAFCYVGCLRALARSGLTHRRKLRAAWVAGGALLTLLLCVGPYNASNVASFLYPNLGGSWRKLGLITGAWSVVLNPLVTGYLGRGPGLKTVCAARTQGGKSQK

SMILES: Cc1cc(OCCCS(C)(=O)=O)cc(C)c1-c1cccc(COc2ccc3c(c2)OC[C@H]3CC(=O)O)c1 [fasiglifam]
pancreatic toxicity [1]: does not cause pancreatic toxicity | glucose-lowering effect ([2]; T2DM patients, ref Burant et al. 2012, Kaku et al. 2013): glucose‐lowering effect | hepatotoxicity (liver enzyme levels) ([2]; clinical, ref Kaku et al. 2015): increased liver enzyme levels | clinical parameters of glucose homeostasis ([2]; healthy human adults, ref Leifke et al. 2012): did not affect clinical parameters of glucose homeostasis | safety and tolerability ([2]; healthy volunteers, ref Naik et al. 2012): safe and well tolerated

SMILES: COc1ccc(Cl)cc1C(=O)NCCc1ccc(S(=O)(=O)NC(=O)NC2CCCCC2)cc1 [glibenclamide, reference compound]
fasting plasma glucose levels (Sprague-Dawley rats [3]; glibenclamide 10 mg·kg^−1 p.o.): significantly reduced the fasting plasma glucose levels

EC50 (GPR40/FFAR1): 29000 nM | caspase 3/7 activity ([4]; 300 μmol·L^−1 with 0.5% BSA): induced caspase 3/7 activity
SMILES: CCCCCCCCCCCCCCCC(=O)O [palmitic acid, reference compound]

EC50 (GPR40/FFAR1): 210 nM | hGPR120 activation (at 3 nmol·L^−1) (human GPR120/FFAR4; at 3 nmol·L^−1 as printed): 4% | agonistic activity in GPR120/FFAR4-expressing cells (human GPR120/FFAR4; at 3 μmol·L^−1): did not show any agonistic activities | PPAR gamma activation (at 3 nmol·L^−1) (PPAR gamma; at 3 nmol·L^−1 as printed): 1% | agonistic activity in PPAR gamma-expressing cells (PPAR gamma; at 3 μmol·L^−1): did not show any agonistic activities | caspase 3/7 activity ([4]; even at 10 μmol·L^−1 with 0.5% BSA): did not induce caspase 3/7 activity | EC50 (mouse GPR40/FFAR1): 25 ± 4 nM | EC50 (rat GPR40/FFAR1): 27 ± 3 nM | AUC(0-inf) [6, 11]: 8960 ng·h/mL | Vd [6, 11]: 0.584 L/kg | clearance [6, 11]: 5.62 mL/min/kg | half-life [6, 11]: 1.92 h | AUC(0-inf) [6, 12]: 511 ng·h/mL | Cmax [6, 12]: 102 ng/mL | Tmax [6, 12]: 0.83 h | bioavailability [6, 12]: 57% | half-life [6, 12]: 2.48 h | AUC(0-inf) [6, 13]: 1450 ng·h/mL | Cmax [6, 13]: 264 ng/mL | Tmax [6, 13]: 2.67 h | bioavailability [6, 13]: 49% | half-life [6, 13]: 2.1 h | AUC(0-inf) [6, 14]: 4710 ng·h/mL | Cmax [6, 14]: 755 ng/mL | Tmax [6, 14]: 4 h | bioavailability [6, 14]: 53% | half-life [6, 14]: 2.13 h | AUC(0-inf) [6, 15]: 8430 ng·h/mL | Cmax [6, 15]: 1130 ng/mL | Tmax [6, 15]: 5.33 h | bioavailability [6, 15]: 28% | half-life [6, 15]: 2.08 h | time at which plasma concentrations reached maximum values ([6]; p.o., all tested doses (0.3-10 mg·kg^−1)): 0.83 to 5.33 h | EC50 (human GPR40/FFAR1): 35 ± 6 nM | hGPR119 activation (at 3 nmol·L^−1) (human GPR119; at 3 nmol·L^−1 as printed): 1% | agonistic activity in GPR119-expressing cells (human GPR119; at 3 μmol·L^−1): did not show any agonistic activities
SMILES: Cc1cc(OCCCS(C)(=O)=O)cc(C)c1-c1cccc(COc2ccc(-c3cc(O)n[s+]3[O-])cc2)c1 [MR1704, (R)‐5‐[4‐[3‐[2,6‐Dimethyl‐4‐[3‐(methylsulphonyl)propoxy]‐phenyl]benzyloxy]phenyl]‐isothiazol‐3‐ol 1‐oxide]
insulin secretion in low glucose (rat primary islets; MR1704 3 μmol·L^−1, 2 mmol·L^−1 glucose): but not low glucose conditions | insulin secretion in high glucose (rat primary islets; MR1704 3 μmol·L^−1, 16 mmol·L^−1 glucose): markedly potentiated insulin secretion in high glucose | AUC of glucose levels during OGTT (Sprague-Dawley rats [5]; 1 mg·kg^−1 p.o.): significant reduction in the AUC of glucose levels | plasma insulin secretion during OGTT (Sprague-Dawley rats [5]; [9]): significantly enhanced | plasma glucose excursion during OGTT (Sprague-Dawley rats [5]; [10]): reduced plasma glucose excursion | fasting plasma glucose levels (Sprague-Dawley rats [3]; even at 300 mg·kg^−1 p.o., 1 to 12 h after dosing): did not reduce the fasting plasma glucose levels | AUC of glucose levels during OGTT (Goto-Kakizaki (GK) rats [7]; 1 mg·kg^−1 p.o.): significant reduction in the AUC of glucose levels | plasma insulin secretion during OGTT (Goto-Kakizaki (GK) rats [7]; [9]): significantly enhanced plasma insulin secretion | plasma glucose excursion during OGTT (Goto-Kakizaki (GK) rats [7]; [10]): reduced plasma glucose excursion | glycated hemoglobin (HbA1c) levels, effect in words (Goto-Kakizaki (GK) rats [8]; 3 mg·kg^−1 p.o. once daily, after 5 weeks): significantly reduced glycated hemoglobin (HbA1c) levels | pancreatic insulin content (Goto-Kakizaki (GK) rats [8]; after 5-week treatment, vs vehicle): without reducing pancreatic insulin content; also recorded: No significant difference was observed | nonfasting glucose levels (Goto-Kakizaki (GK) rats [8]; at least 1 mg·kg^−1 p.o. once daily, 5 weeks): reduced nonfasting glucose levels | body weight gain (Goto-Kakizaki (GK) rats [8]; once daily p.o., 5 weeks, vs vehicle-treated group): comparable body weight gain

SMILES: [Cl-].[K+] [KCl, reference compound]
insulin secretion in low glucose (rat primary islets; KCl positive control, 2 mmol·L^−1 glucose): significantly potentiated insulin secretion | insulin secretion in high glucose (rat primary islets; KCl positive control, 16 mmol·L^−1 glucose): significantly potentiated insulin secretion
